Active and inactive are the calls of the source. No cut-off for these calls is given here.
Experiments:
Format in all cases: cell-based
[1] = target: T1, Neuronal acetylcholine receptor; alpha4/beta2 (Homo sapiens, UniProt P17787+P43681); assay: Agonist activity at human alpha4beta2 nAChR expressed in HEK293 cells assessed as increase in calcium influx at 100 uM measured for 78 secs by Fluo-4-AM dye based FLIPR assay
Method in brief: (§1)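 Cells seeded 5 × 10^4/well 72 h before, 37 °C, 5% CO2; medium switched to HBSS (pH 7.4)/1% FBS 16–24 h before assay. Loaded 1 h at 37 °C with Fluo-4 plus 2.5 mM probenecid. Compound added alone on FLIPR, fluorescence (ex 488/em 510 nm) recorded 78 s; response normalized to maximal (±)-epibatidine response.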

[2] = target: T2, Neuronal acetylcholine receptor subunit alpha-7 (Homo sapiens, UniProt P36544); assay: Agonist activity at human alpha7 nAChR expressed in rat GH3 cells assessed as increase in calcium influx at 100 uM measured for 78 secs by Fluo-4-AM dye based FLIPR assay; method in brief: as §1
T2 sequence (P36544 whole entry): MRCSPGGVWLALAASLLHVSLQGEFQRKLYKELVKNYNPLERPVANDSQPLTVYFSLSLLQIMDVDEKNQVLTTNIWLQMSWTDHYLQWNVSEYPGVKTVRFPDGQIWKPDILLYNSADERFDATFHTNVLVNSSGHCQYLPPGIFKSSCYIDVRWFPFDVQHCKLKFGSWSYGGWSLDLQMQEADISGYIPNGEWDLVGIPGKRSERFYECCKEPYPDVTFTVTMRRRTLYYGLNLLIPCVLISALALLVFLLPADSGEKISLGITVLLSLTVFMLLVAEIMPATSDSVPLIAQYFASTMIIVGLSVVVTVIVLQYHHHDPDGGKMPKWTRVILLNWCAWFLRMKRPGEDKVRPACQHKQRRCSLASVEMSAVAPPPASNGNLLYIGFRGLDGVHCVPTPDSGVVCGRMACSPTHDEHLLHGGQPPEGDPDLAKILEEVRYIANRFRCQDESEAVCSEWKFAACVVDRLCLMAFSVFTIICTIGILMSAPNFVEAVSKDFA

[3] = target: T2, Neuronal acetylcholine receptor subunit alpha-7; assay: Antagonist activity at human alpha7 nAChR expressed in HEK293 cells assessed as inhibition of (+/-)-epibatidine-induced calcium influx preincubated for 5 mins followed by (+/-)-epibatidine addition measured for 78 secs by Fluo-4-AM dye based FLIPR assay; settings: in the assay text read “GH3” for “HEK293”
Method in brief: (§2)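 Fluo-4-loaded cells (1 h, 37 °C, 2.5 mM probenecid) washed twice in HBSS/1% FBS, then preincubated 5 min with test ligand at various concentrations. 0.1 μM (±)-epibatidine added on FLIPR after 5-reading baseline; fluorescence (ex 488/em 510 nm) recorded 78 s. Response normalized to maximal epibatidine response; IC50 and nH from nonlinear least-squares curve fits; SD, n = 3.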

[4] = target: T3, Neuronal acetylcholine receptor; alpha3/beta4 (Homo sapiens, UniProt P30926+P32297); assay: Agonist activity at human alpha3beta4 nAChR expressed in HEK293 cells assessed as increase in calcium influx at 100 uM measured for 78 secs by Fluo-4-AM dye based FLIPR assay; method in brief: as §1
T3 sequence (P30926 whole entry): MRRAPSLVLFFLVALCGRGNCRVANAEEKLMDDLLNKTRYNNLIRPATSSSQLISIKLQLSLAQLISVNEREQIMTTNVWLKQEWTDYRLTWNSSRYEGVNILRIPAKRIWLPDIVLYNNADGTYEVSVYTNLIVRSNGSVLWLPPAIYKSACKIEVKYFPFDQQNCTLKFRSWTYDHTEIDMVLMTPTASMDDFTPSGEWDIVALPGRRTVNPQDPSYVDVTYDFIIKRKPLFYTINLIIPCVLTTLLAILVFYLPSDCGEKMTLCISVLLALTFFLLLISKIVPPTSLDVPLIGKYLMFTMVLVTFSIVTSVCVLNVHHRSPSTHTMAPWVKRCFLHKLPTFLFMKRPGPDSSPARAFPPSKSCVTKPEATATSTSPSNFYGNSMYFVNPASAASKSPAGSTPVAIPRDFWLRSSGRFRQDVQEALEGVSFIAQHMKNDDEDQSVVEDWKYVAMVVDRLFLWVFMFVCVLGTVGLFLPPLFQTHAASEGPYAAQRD
T3 sequence (P32297 whole entry): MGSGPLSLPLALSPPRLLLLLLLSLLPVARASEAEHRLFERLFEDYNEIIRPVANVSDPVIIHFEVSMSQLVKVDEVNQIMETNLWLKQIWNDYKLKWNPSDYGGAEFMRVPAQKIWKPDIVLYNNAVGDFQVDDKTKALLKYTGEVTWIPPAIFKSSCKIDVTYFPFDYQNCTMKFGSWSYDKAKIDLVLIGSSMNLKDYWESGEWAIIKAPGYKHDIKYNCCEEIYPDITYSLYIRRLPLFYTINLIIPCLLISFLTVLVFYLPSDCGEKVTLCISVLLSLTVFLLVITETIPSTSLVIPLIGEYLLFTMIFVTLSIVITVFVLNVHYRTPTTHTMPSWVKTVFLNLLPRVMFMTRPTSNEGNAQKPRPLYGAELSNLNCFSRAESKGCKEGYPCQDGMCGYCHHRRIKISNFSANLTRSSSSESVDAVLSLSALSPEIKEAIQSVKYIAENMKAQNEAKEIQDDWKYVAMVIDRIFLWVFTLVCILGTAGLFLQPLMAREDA

[5] = target: T1, Neuronal acetylcholine receptor; alpha4/beta2; assay: Antagonist activity at human alpha4beta2 nAChR expressed in HEK293 cells assessed as inhibition of (+/-)-epibatidine-induced calcium influx at 1 uM preincubated for 5 mins followed by (+/-)-epibatidine addition measured for 78 secs by Fluo-4-AM dye based FLIPR assay; method in brief: as §2
[6] = target: T1, Neuronal acetylcholine receptor; alpha4/beta2; assay: Antagonist activity at human alpha4beta2 nAChR expressed in HEK293 cells assessed as inhibition of (+/-)-epibatidine-induced calcium influx preincubated for 5 mins followed by (+/-)-epibatidine addition measured for 78 secs by Fluo-4-AM dye based FLIPR assay; method in brief: as §2
[7] = target: T3, Neuronal acetylcholine receptor; alpha3/beta4; assay: Antagonist activity at human alpha3beta4 nAChR expressed in HEK293 cells assessed as inhibition of (+/-)-epibatidine-induced calcium influx preincubated for 5 mins followed by (+/-)-epibatidine addition measured for 78 secs by Fluo-4-AM dye based FLIPR assay; method in brief: as §2
[8] = target: T1, Neuronal acetylcholine receptor; alpha4/beta2; assay: Antagonist activity at human alpha4beta2 nAChR expressed in HEK293 cells assessed as inhibition of (+/-)-epibatidine-induced calcium influx at 10 to 100 uM preincubated for 5 mins followed by (+/-)-epibatidine addition measured for 78 secs by Fluo-4-AM dye based FLIPR assay relative to control; method in brief: as §2
[9] = target: T1, Neuronal acetylcholine receptor; alpha4/beta2; assay: Non-competitive inhibition of human alpha4beta2 nAChR expressed in HEK293 cells assessed as inhibition of (+/-)-epibatidine-induced calcium influx preincubated for 5 mins followed by (+/-)-epibatidine addition measured for 78 secs by Fluo-4-AM dye based FLIPR assay
Method in brief: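 (±)-Epibatidine concentration–response curves measured on hα4β2 HEK293 cells without drimane or after 5 min preincubation with 0.3, 1.0 and 3.0 μM; Fluo-4 Ca2+ fluorescence on FLIPR, 78 s recording; n = 3.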

[10] = target: T1, Neuronal acetylcholine receptor; alpha4/beta2; assay: Antagonist activity at human alpha4beta2 nAChR expressed in HEK293 cells assessed as inhibition of (+/-)-epibatidine-induced calcium influx up to 100 uM preincubated for 5 mins followed by (+/-)-epibatidine addition measured for 78 secs by Fluo-4-AM dye based FLIPR assay; method in brief: as §2

T1 sequence (P17787 whole entry): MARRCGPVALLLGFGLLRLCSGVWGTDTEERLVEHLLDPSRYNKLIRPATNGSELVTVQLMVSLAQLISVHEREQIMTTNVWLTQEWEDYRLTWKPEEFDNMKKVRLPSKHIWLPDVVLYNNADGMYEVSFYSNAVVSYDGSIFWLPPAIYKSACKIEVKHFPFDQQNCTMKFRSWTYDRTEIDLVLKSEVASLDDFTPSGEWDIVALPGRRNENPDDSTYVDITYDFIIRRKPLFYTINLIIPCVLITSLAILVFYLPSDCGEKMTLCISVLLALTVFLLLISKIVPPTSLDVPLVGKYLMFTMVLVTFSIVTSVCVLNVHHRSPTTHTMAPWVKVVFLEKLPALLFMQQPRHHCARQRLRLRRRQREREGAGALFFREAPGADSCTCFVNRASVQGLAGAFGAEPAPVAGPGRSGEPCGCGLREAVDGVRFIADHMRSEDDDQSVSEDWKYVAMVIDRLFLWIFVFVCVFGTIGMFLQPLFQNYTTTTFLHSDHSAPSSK
T1 sequence (P43681 whole entry): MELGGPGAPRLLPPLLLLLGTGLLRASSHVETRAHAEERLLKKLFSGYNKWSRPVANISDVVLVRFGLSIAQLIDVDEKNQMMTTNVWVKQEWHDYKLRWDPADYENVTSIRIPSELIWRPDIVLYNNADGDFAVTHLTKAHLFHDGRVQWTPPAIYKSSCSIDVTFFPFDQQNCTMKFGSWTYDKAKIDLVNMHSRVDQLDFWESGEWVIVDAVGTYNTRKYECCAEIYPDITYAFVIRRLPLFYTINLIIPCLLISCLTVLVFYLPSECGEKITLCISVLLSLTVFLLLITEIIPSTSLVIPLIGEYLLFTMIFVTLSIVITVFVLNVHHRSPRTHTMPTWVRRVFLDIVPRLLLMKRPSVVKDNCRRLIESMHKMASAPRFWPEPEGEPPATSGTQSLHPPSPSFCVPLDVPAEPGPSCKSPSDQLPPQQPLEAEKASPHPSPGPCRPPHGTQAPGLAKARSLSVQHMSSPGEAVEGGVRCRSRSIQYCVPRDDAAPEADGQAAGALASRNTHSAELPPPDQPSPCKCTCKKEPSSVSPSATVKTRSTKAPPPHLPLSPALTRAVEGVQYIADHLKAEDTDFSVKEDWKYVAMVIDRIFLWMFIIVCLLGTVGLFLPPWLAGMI

| Activity [1] | Activity [2] | IC50 [3] [µM] | Activity [4] | inhibition [5] | IC50 ([6]; read-out: IC50) [µM] | IC50 [7] [µM] | inhibition [8] [%] | inhibition [9] | SMILES | IC50 ([6]; hek293) | inhibition [10] |
| --- | --- | --- | --- | --- | --- | --- | --- | --- | --- | --- | --- |
| inactive | inactive | > 100 | inactive | Active | 62.5 | 48.2 | – | – | CC1(C)CCC[C@]2(C)[C@@H](C=O)C(C=O)=CC[C@@H]12 [POLYGODIAL] | – | – |
| inactive | inactive | 13.8 | inactive | – | 0.97 | 1.78 | 100 | Active | CC1(C)CCC[C@]2(C)[C@H]3C(=O)OCC3=CC[C@@H]12 [DRIMENIN] | – | – |
| inactive | inactive | 4.64 | inactive | Active | 1.57 | 2.62 | – | – | CC1(C)CCC[C@]2(C)[C@H]3COC(=O)C3=CC[C@@H]12 [CINNAMOLIDE] | – | – |

| SMILES | Activity [1] | Activity [2] | IC50 [3] [µM] | Activity [4] | inhibition [5] | IC50 ([6]; read-out: IC50) [µM] | IC50 [7] [µM] | inhibition [8] [%] | inhibition [9] | IC50 ([6]; hek293) | inhibition [10] |
| --- | --- | --- | --- | --- | --- | --- | --- | --- | --- | --- | --- |
| CC1(C)CCC[C@]2(C)[C@@H]3C(=CC[C@@H]12)C(=O)O[C@H]3O [DENDOCARBIN A] | inactive | inactive | > 100 | inactive | – | – | > 100 | – | – | Not Active | inactive |
| Clc1ccc(C2C[C@@H]3CCC2N3)cn1 (stereo partly drawn) | inactive | inactive | – | inactive | Active | – | – | – | – | – | – |

From ChEMBL document CHEMBL4251719, “Drimane Sesquiterpenoids Noncompetitively Inhibit Human α4β2 Nicotinic Acetylcholine Receptors with Higher Potency Compared to Human α3β4 and α7 Subtypes” (J Nat Prod, 2018)
